Tested on: Fibroblast
Assay: Multiplex assay against human fibroblast
Type: toxicity, cell-based
Summary of the method: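 Tubulin, mitochondrial-mass and membrane-permeability phenotypes are per cents of healthy-nucleus cells. Cells were gated by CellPathfinder machine learning into Hoechst high-intensity objects or normal cells, normal cells into healthy, pyknosed or fragmented nuclei, and pyknosed cells into mitotic or apoptotic. Before that, live cells stained at seeding with Hoechst33342, BioTracker Green Microtubule Cytoskeleton Dye, MitoTracker Red and Annexin V Alexa Fluor 680 were imaged on a CQ1 microscope at 37°C and 5% CO2 after compound addition.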

[1] = 12 h, 1 µM, compound concentration 1 uM, replicate 1
[2] = 12 h, 1 µM, compound concentration 1 uM, replicate 2
[3] = 12 h, 10 µM, compound concentration 10 uM, replicate 1
[4] = 12 h, 10 µM, compound concentration 10 uM, replicate 2
[5] = 24 h, 1 µM, compound concentration 1 uM, replicate 1
[6] = 24 h, 1 µM, compound concentration 1 uM, replicate 2
[7] = 24 h, 10 µM, compound concentration 10 uM, replicate 1
[8] = 24 h, 10 µM, compound concentration 10 uM, replicate 2
[9] = 48 h, 1 µM, compound concentration 1 uM, replicate 1
[10] = 48 h, 1 µM, compound concentration 1 uM, replicate 2
[11] = 48 h, 10 µM, compound concentration 10 uM, replicate 1
[12] = 48 h, 10 µM, compound concentration 10 uM, replicate 2

O=c1ccc2ccc(OCCCCN3CCN(c4cccc5sccc45)CC3)cc2[nH]1 [BREXPIPRAZOLE]
Population Apoptotic (%) [1]: 56% | Population Fragmented Nuclei (%) [1]: 17% | Population Healthy Nuclei (%) [1]: 62% | Population Hoechst High Intensity Objects (%) [1]: 2% | Population Membrane Permeable-Phenotype (%) [1]: 0% | Population Mitochondria Different-Phenotype (%) [1]: 5% | Population Mitotic Cells (%) [1]: 44% | Population Normal (%) [1]: 97% | Population Pyknosed Nuclei (%) [1]: 20% | Population Tubulin-Different-Phenotype (%) [1]: 41% | Total Cell Count [1]: 126 | Population Apoptotic (%) [2]: 48% | Population Fragmented Nuclei (%) [2]: 33% | Population Healthy Nuclei (%) [2]: 44% | Population Hoechst High Intensity Objects (%) [2]: 5% | Population Membrane Permeable-Phenotype (%) [2]: 2% | Population Mitochondria Different-Phenotype (%) [2]: 15% | Population Mitotic Cells (%) [2]: 51% | Population Normal (%) [2]: 94% | Population Pyknosed Nuclei (%) [2]: 21% | Population Tubulin-Different-Phenotype (%) [2]: 73% | Total Cell Count [2]: 169 | Population Apoptotic (%) [3]: 68% | Population Fragmented Nuclei (%) [3]: 16% | Population Healthy Nuclei (%) [3]: 64% | Population Hoechst High Intensity Objects (%) [3]: 1% | Population Membrane Permeable-Phenotype (%) [3]: 0% | Population Mitochondria Different-Phenotype (%) [3]: 39% | Population Mitotic Cells (%) [3]: 31% | Population Normal (%) [3]: 98% | Population Pyknosed Nuclei (%) [3]: 19% | Population Tubulin-Different-Phenotype (%) [3]: 83% | Total Cell Count [3]: 203 | Population Apoptotic (%) [4]: 45% | Population Fragmented Nuclei (%) [4]: 30% | Population Healthy Nuclei (%) [4]: 49% | Population Hoechst High Intensity Objects (%) [4]: 11% | Population Membrane Permeable-Phenotype (%) [4]: 2% | Population Mitochondria Different-Phenotype (%) [4]: 25% | Population Mitotic Cells (%) [4]: 54% | Population Normal (%) [4]: 88% | Population Pyknosed Nuclei (%) [4]: 20% | Population Tubulin-Different-Phenotype (%) [4]: 81% | Total Cell Count [4]: 243 | Population Apoptotic (%) [5]: 56% | Population Fragmented Nuclei (%) [5]: 17% | Population Healthy Nuclei (%) [5]: 69% | Population Hoechst High Intensity Objects (%) [5]: 1% | Population Membrane Permeable-Phenotype (%) [5]: 0% | Population Mitochondria Different-Phenotype (%) [5]: 8% | Population Mitotic Cells (%) [5]: 43% | Population Normal (%) [5]: 98% | Population Pyknosed Nuclei (%) [5]: 13% | Population Tubulin-Different-Phenotype (%) [5]: 43% | Total Cell Count [5]: 122 | Population Apoptotic (%) [6]: 33% | Population Fragmented Nuclei (%) [6]: 32% | Population Healthy Nuclei (%) [6]: 52% | Population Hoechst High Intensity Objects (%) [6]: 3% | Population Membrane Permeable-Phenotype (%) [6]: 2% | Population Mitochondria Different-Phenotype (%) [6]: 14% | Population Mitotic Cells (%) [6]: 66% | Population Normal (%) [6]: 96% | Population Pyknosed Nuclei (%) [6]: 14% | Population Tubulin-Different-Phenotype (%) [6]: 76% | Total Cell Count [6]: 173 | Population Apoptotic (%) [7]: 58% | Population Fragmented Nuclei (%) [7]: 13% | Population Healthy Nuclei (%) [7]: 54% | Population Hoechst High Intensity Objects (%) [7]: 13% | Population Membrane Permeable-Phenotype (%) [7]: 0% | Population Mitochondria Different-Phenotype (%) [7]: 63% | Population Mitotic Cells (%) [7]: 41% | Population Normal (%) [7]: 86% | Population Pyknosed Nuclei (%) [7]: 31% | Population Tubulin-Different-Phenotype (%) [7]: 85% | Total Cell Count [7]: 218 | Population Apoptotic (%) [8]: 65% | Population Fragmented Nuclei (%) [8]: 30% | Population Healthy Nuclei (%) [8]: 40% | Population Hoechst High Intensity Objects (%) [8]: 19% | Population Mitochondria Different-Phenotype (%) [8]: 34% | Population Mitotic Cells (%) [8]: 34% | Population Normal (%) [8]: 80% | Population Pyknosed Nuclei (%) [8]: 28% | Population Tubulin-Different-Phenotype (%) [8]: 71% | Total Cell Count [8]: 239 | Population Apoptotic (%) [9]: 62% | Population Fragmented Nuclei (%) [9]: 24% | Population Healthy Nuclei (%) [9]: 62% | Population Hoechst High Intensity Objects (%) [9]: 4% | Population Membrane Permeable-Phenotype (%) [9]: 0% | Population Mitochondria Different-Phenotype (%) [9]: 10% | Population Mitotic Cells (%) [9]: 37% | Population Normal (%) [9]: 95% | Population Pyknosed Nuclei (%) [9]: 12% | Population Tubulin-Different-Phenotype (%) [9]: 52% | Total Cell Count [9]: 133 | Population Apoptotic (%) [10]: 60% | Population Fragmented Nuclei (%) [10]: 42% | Population Healthy Nuclei (%) [10]: 51% | Population Membrane Permeable-Phenotype (%) [10]: 1% | Population Mitochondria Different-Phenotype (%) [10]: 9% | Population Mitotic Cells (%) [10]: 40% | Population Pyknosed Nuclei (%) [10]: 5% | Population Tubulin-Different-Phenotype (%) [10]: 67% | Total Cell Count [10]: 175 | Population Apoptotic (%) [11]: 62% | Population Fragmented Nuclei (%) [11]: 18% | Population Healthy Nuclei (%) [11]: 50% | Population Hoechst High Intensity Objects (%) [11]: 34% | Population Membrane Permeable-Phenotype (%) [11]: 0% | Population Mitochondria Different-Phenotype (%) [11]: 60% | Population Mitotic Cells (%) [11]: 37% | Population Normal (%) [11]: 65% | Population Pyknosed Nuclei (%) [11]: 31% | Population Tubulin-Different-Phenotype (%) [11]: 88% | Total Cell Count [11]: 208 | Population Apoptotic (%) [12]: 44% | Population Fragmented Nuclei (%) [12]: 30% | Population Healthy Nuclei (%) [12]: 43% | Population Mitochondria Different-Phenotype (%) [12]: 20% | Population Mitotic Cells (%) [12]: 55% | Population Pyknosed Nuclei (%) [12]: 26% | Population Tubulin-Different-Phenotype (%) [12]: 55% | Total Cell Count [12]: 317

C=CCN1C[C@H](C(=O)N(CCCN(C)C)C(=O)NCC)C[C@@H]2c3cccc4[nH]cc(c34)C[C@H]21 [CABERGOLINE]
Population Apoptotic (%) [1]: 69% | Population Fragmented Nuclei (%) [1]: 13% | Population Healthy Nuclei (%) [1]: 78% | Population Hoechst High Intensity Objects (%) [1]: 6% | Population Membrane Permeable-Phenotype (%) [1]: 0% | Population Mitochondria Different-Phenotype (%) [1]: 2% | Population Mitotic Cells (%) [1]: 30% | Population Normal (%) [1]: 93% | Population Pyknosed Nuclei (%) [1]: 7% | Population Tubulin-Different-Phenotype (%) [1]: 26% | Total Cell Count [1]: 186 | Population Apoptotic (%) [2]: 35% | Population Fragmented Nuclei (%) [2]: 20% | Population Healthy Nuclei (%) [2]: 46% | Population Membrane Permeable-Phenotype (%) [2]: 4% | Population Mitochondria Different-Phenotype (%) [2]: 1% | Population Mitotic Cells (%) [2]: 64% | Population Pyknosed Nuclei (%) [2]: 33% | Population Tubulin-Different-Phenotype (%) [2]: 25% | Total Cell Count [2]: 144 | Population Apoptotic (%) [3]: 50% | Population Fragmented Nuclei (%) [3]: 25% | Population Healthy Nuclei (%) [3]: 64% | Population Hoechst High Intensity Objects (%) [3]: 3% | Population Membrane Permeable-Phenotype (%) [3]: 0% | Population Mitochondria Different-Phenotype (%) [3]: 11% | Population Mitotic Cells (%) [3]: 50% | Population Normal (%) [3]: 96% | Population Pyknosed Nuclei (%) [3]: 10% | Population Tubulin-Different-Phenotype (%) [3]: 46% | Total Cell Count [3]: 248 | Population Apoptotic (%) [4]: 35% | Population Fragmented Nuclei (%) [4]: 44% | Population Healthy Nuclei (%) [4]: 39% | Population Hoechst High Intensity Objects (%) [4]: 5% | Population Membrane Permeable-Phenotype (%) [4]: 6% | Population Mitochondria Different-Phenotype (%) [4]: 10% | Population Mitotic Cells (%) [4]: 64% | Population Normal (%) [4]: 94% | Population Pyknosed Nuclei (%) [4]: 16% | Population Tubulin-Different-Phenotype (%) [4]: 53% | Total Cell Count [4]: 178 | Population Apoptotic (%) [5]: 68% | Population Fragmented Nuclei (%) [5]: 15% | Population Healthy Nuclei (%) [5]: 74% | Population Hoechst High Intensity Objects (%) [5]: 4% | Population Membrane Permeable-Phenotype (%) [5]: 1% | Population Mitochondria Different-Phenotype (%) [5]: 3% | Population Mitotic Cells (%) [5]: 31% | Population Normal (%) [5]: 95% | Population Pyknosed Nuclei (%) [5]: 10% | Population Tubulin-Different-Phenotype (%) [5]: 33% | Total Cell Count [5]: 198 | Population Apoptotic (%) [6]: 44% | Population Fragmented Nuclei (%) [6]: 24% | Population Healthy Nuclei (%) [6]: 46% | Population Hoechst High Intensity Objects (%) [6]: 6% | Population Membrane Permeable-Phenotype (%) [6]: 3% | Population Mitotic Cells (%) [6]: 55% | Population Normal (%) [6]: 93% | Population Pyknosed Nuclei (%) [6]: 29% | Population Tubulin-Different-Phenotype (%) [6]: 39% | Total Cell Count [6]: 132 | Population Apoptotic (%) [7]: 73% | Population Fragmented Nuclei (%) [7]: 28% | Population Healthy Nuclei (%) [7]: 65% | Population Hoechst High Intensity Objects (%) [7]: 1% | Population Membrane Permeable-Phenotype (%) [7]: 0% | Population Mitochondria Different-Phenotype (%) [7]: 7% | Population Mitotic Cells (%) [7]: 26% | Population Normal (%) [7]: 98% | Population Pyknosed Nuclei (%) [7]: 5% | Population Tubulin-Different-Phenotype (%) [7]: 44% | Total Cell Count [7]: 274 | Population Apoptotic (%) [8]: 43% | Population Fragmented Nuclei (%) [8]: 43% | Population Healthy Nuclei (%) [8]: 46% | Population Hoechst High Intensity Objects (%) [8]: 10% | Population Membrane Permeable-Phenotype (%) [8]: 2% | Population Mitochondria Different-Phenotype (%) [8]: 5% | Population Mitotic Cells (%) [8]: 56% | Population Normal (%) [8]: 89% | Population Pyknosed Nuclei (%) [8]: 9% | Population Tubulin-Different-Phenotype (%) [8]: 53% | Total Cell Count [8]: 181 | Population Apoptotic (%) [9]: 56% | Population Fragmented Nuclei (%) [9]: 15% | Population Healthy Nuclei (%) [9]: 75% | Population Hoechst High Intensity Objects (%) [9]: 5% | Population Membrane Permeable-Phenotype (%) [9]: 0% | Population Mitochondria Different-Phenotype (%) [9]: 6% | Population Mitotic Cells (%) [9]: 43% | Population Normal (%) [9]: 94% | Population Pyknosed Nuclei (%) [9]: 8% | Population Tubulin-Different-Phenotype (%) [9]: 34% | Total Cell Count [9]: 189 | Population Apoptotic (%) [10]: 58% | Population Fragmented Nuclei (%) [10]: 24% | Population Healthy Nuclei (%) [10]: 54% | Population Hoechst High Intensity Objects (%) [10]: 7% | Population Membrane Permeable-Phenotype (%) [10]: 6% | Population Mitochondria Different-Phenotype (%) [10]: 1% | Population Mitotic Cells (%) [10]: 41% | Population Normal (%) [10]: 92% | Population Pyknosed Nuclei (%) [10]: 21% | Population Tubulin-Different-Phenotype (%) [10]: 33% | Total Cell Count [10]: 156 | Population Apoptotic (%) [11]: 72% | Population Fragmented Nuclei (%) [11]: 24% | Population Healthy Nuclei (%) [11]: 68% | Population Hoechst High Intensity Objects (%) [11]: 4% | Population Membrane Permeable-Phenotype (%) [11]: 1% | Population Mitochondria Different-Phenotype (%) [11]: 4% | Population Mitotic Cells (%) [11]: 27% | Population Normal (%) [11]: 95% | Population Pyknosed Nuclei (%) [11]: 6% | Population Tubulin-Different-Phenotype (%) [11]: 46% | Total Cell Count [11]: 282 | Population Apoptotic (%) [12]: 46% | Population Fragmented Nuclei (%) [12]: 52% | Population Healthy Nuclei (%) [12]: 37% | Population Hoechst High Intensity Objects (%) [12]: 5% | Population Membrane Permeable-Phenotype (%) [12]: 6% | Population Mitochondria Different-Phenotype (%) [12]: 11% | Population Mitotic Cells (%) [12]: 53% | Population Normal (%) [12]: 94% | Population Pyknosed Nuclei (%) [12]: 9% | Population Tubulin-Different-Phenotype (%) [12]: 44% | Total Cell Count [12]: 170
